Bioassay records: PubChem, several laboratories
Sampled rows, rich in hits. Any-hit rate of the full collection: about 2.8%.
NPY Y2 blocker: NPY-Y2 (human) receptor antagonism. P49146. NPY-Y2 expressing cells, antagonist mode. inhibition, % at 2.7 µM. actives 0.99% (n = 140,000). AID 793; in the data active means inhibition above about 17%;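 further: 0% = vehicle with agonist challenge and 100% = reference antagonist with challenge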
Target sequence (P49146 whole entry, looked up): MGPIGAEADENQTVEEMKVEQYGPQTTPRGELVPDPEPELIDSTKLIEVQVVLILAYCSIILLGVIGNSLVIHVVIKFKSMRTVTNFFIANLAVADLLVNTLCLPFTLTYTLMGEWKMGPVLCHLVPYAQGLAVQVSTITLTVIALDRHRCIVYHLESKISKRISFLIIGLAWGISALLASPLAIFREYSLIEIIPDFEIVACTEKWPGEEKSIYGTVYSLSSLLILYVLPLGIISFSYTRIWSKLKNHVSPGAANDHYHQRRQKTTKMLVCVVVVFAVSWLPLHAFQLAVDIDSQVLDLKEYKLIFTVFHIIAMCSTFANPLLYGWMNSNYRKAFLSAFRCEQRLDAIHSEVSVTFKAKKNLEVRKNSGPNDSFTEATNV
Rad51 HR inh: blocks human Rad51 in homologous recombination; hRad51 DNA strand exchange, fluorescence dequenching; inhibition, % at 10 µM; actives 0.085% (n = 200,000);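 active means inhibition above 40% at the single screening dose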;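 further: 0% = DMSO control wells and 100% = blanks with heterologous ssDNA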
Target sequence (Q06609 whole entry, looked up): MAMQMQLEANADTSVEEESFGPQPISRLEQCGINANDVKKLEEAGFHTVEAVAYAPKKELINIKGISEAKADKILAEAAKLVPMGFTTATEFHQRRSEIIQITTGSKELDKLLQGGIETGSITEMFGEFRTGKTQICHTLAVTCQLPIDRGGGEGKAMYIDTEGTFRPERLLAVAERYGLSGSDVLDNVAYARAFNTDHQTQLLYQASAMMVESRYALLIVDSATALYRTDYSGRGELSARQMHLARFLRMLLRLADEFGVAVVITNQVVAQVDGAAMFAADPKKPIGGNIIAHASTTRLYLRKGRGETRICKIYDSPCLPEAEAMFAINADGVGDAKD
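System: human Rad51 nucleoprotein filaments preassembled on unlabelled ssDNA. Reagent: labelled 47-mer dsDNA for strand exchange. Schedule: 30-min compound preincubation and 15-min exchange, both room temperature. Measured by: FRET fluorescence dequenching, excitation 485 nm, emission 520 nm. Read-out: Fluorescence-based percent inhibition, control- and blank-normalised. Benchmarks: plate controls and plate blanks.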
NPY2 pot ag: human NPY-Y2 potentiation or agonism, primary screen; P49146; cells expressing NPY-Y2, potentiator/agonist read-out; activation, % at 3.6 µM; actives 0.45% (n = 220,000); AID 1359; in the data active means activation above about 27%;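 further: cells stimulated with NPY near EC25 plus isoproterenol at EC100; 0% = vehicle plus submaximal agonist and 100% = vehicle plus saturating agonist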
NPY Y1 blocker: antagonists of human neuropeptide Y receptor Y1; actives 1% (n = 200,000); AID 1040; inhibition, % at 3.6 µM; P25929; HEK293-CNG Y1 cells, membrane potential fluorescence; NPY at EC95, then isoproterenol;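 active means inhibition above the campaign mean inhibition of all tested compounds plus 3 SD, cut at about 20% in these data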;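 further: 0% = DMSO wells given NPY plus isoproterenol and 100% = isoproterenol alone without NPY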
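Material: Y1- and CNG-channel-expressing HEK293 cells / Probe or stimulus: NPY 25 nM then isoproterenol 1 µM plus Ro 20-1724 25 µM / Doses: 3.6 µM single dose, DMSO 0.4% / Schedule: compound incubation 1 h at room temperature, readout 45 min post-stimulation / Signal: membrane potential fluorescence / Benchmarks: isoproterenol-only wells as full block versus NPY-plus-isoproterenol wells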
NPY1 pot ag: potentiators or agonists of human neuropeptide Y receptor Y1; actives 0.37% (n = 220,000); activation, % at 3.6 µM; NPY-Y1 expressing cells, potentiator/agonist activation; in the data active means activation above about 33%, passing the limit was not always enough;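 further: cells stimulated with NPY at EC10 then isoproterenol at EC100; 0% = low agonist plus stimulus and 100% = saturating agonist plus stimulus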
Measles CPE: protection of cells from measles virus. Measles virus-infected cells, CPE protection, absorbance. protection (pct of control), % at 4 µM. actives 1.5% (n = 140,000); in the data active means protection mostly above about 24%, no sharp cut-off; inactive means mostly below about 26%
The depositor's hits bear a star; · = no result given.

SMILES | NPY Y2 blocker | Rad51 HR inh | NPY2 pot ag | NPY Y1 blocker | NPY1 pot ag | Measles CPE
CC(C)c1ccc(-c2c(C#N)c(N)nc(SCC(=O)N3CCCCC3)c2C#N)cc1 | -3.2 | 4.8 | -13.1 | -0.3 | -1.4 | 33.1*
CC(C)Cn1c(SCC(=O)N2CCCc3ccccc32)nc2ccccc2c1=O | · | 13.8 | -13.5 | · | 3.3 | ·
Cn1cc(Br)c(C(=O)Nc2sc3c(c2C(N)=O)CCC3)n1 | 1.2 | -1.9 | 13.9 | -8.0 | -11.8 | 9.0
Cc1ccc2sc(N(CCCN(C)C)C(=O)c3nc4ccccc4s3)nc2c1C | · | 0.1 | -6.9 | 7.4 | -17.1 | ·
CCC(C)(C(=O)NC1CCCCC1)N(CC1CCCO1)C(=O)Cc1cccs1 (centres undefined) | · | 6.8 | 4.9 | 21.5* | -0.4 | ·
Cc1cc(CN(C)C(=O)c2cc(COc3ccc(F)cc3Cl)on2)n[nH]1 | · | -3.6 | -12.4 | -5.4 | -11.5 | ·
CC(C)(C)n1nnnc1C(c1cccs1)N(Cc1cccnc1)Cc1ccco1 (centres undefined) | 4.5 | 2.4 | 1.7 | 9.5 | 9.5 | 14.8
S=c1[nH]nc(-c2cc(-c3ccco3)[nH]n2)n1-c1ccccc1Cl | 16.6 | 3.7 | 0.9 | 0.2 | 7.2 | 8.0
O=C(Nc1ncccn1)C1CCCN1S(=O)(=O)c1ccc(Cl)c(Cl)c1 (centres undefined) | -1.3 | -1.8 | 7.0 | 4.3 | -23.5 | 44.9*
CCOCCCn1c(=S)[nH]c2cc(C(=O)NCCN(CC)CC)ccc2c1=O | -0.1 | 0.1 | -4.7 | 3.6 | 15.2 | 33.7*
Cc1ccc(NC(=O)c2ccc(-c3nn(C)c(=O)c4ccccc34)cc2)cc1 | 1.2 | 2.9 | -6.1 | 4.8 | -23.2 | 30.6
CCOc1cccc(C(=O)Nc2ccccc2N2CCN(C(=O)C(C)C)CC2)c1 | 21.1* | -9.8 | -9.9 | 21.1* | -9.3 | 5.0
CS(=O)(=O)N1CCN(c2ccccc2NC(=O)c2ccc(-c3ccc(Cl)cc3Cl)o2)CC1 | 3.2 | 3.2 | -21.1 | 14.1 | -3.9 | 29.1
COc1ccc2c(c1)C(C)CC(C)(C)N2C(=O)CSc1nc2ccccc2s1 (centres undefined) | 28.6* | · | -5.4 | 35.1* | -26.0 | 7.8
CCSc1nnc(CNc2ccc(F)cc2)n1CC1CCCO1 (centres undefined) | 0.2 | 0.8 | 13.4 | 0.5 | 17.6 | 46.0*
Cc1ccc2nc(NC(=O)Cc3cccs3)sc2c1 | -3.8 | -1.1 | 21.2 | -11.0 | 31.8 | 4.2
Cc1ccccc1/C=c1\s/c(=C\C(=O)C(C)(C)C)[nH]c1=O | 24.0* | 10.8 | -21.3 | 21.8* | -7.3 | 1.7
CCN(CC)c1ccc(NC(=O)c2cccc(C)c2)cc1S(=O)(=O)Nc1ccccc1OC | 5.4 | 6.4 | -5.7 | 6.1 | -44.6 | 10.3
COC(=O)[C@H](C)NC(=O)NC1CCCc2ccccc21 (some centres undefined) | 4.0 | -5.3 | -5.7 | 4.2 | -10.8 | 56.4*
CCCNC(=O)NC(=O)CSc1nc2cc(C(=O)OC)ccc2c(=O)n1-c1ccccc1 | 6.3 | 5.8 | -9.3 | 6.0 | 4.9 | 26.0*
CCC(C)(C(=O)NC1CCCC1)N(Cc1cccs1)C(C)=O (centres undefined) | 1.8 | -6.6 | 7.5 | -3.2 | -15.6 | 12.8
COc1ccc(N(CC(=O)NCc2ccc(C)cc2)S(=O)(=O)c2c(C)nn(C)c2C)cc1 | 0.0 | · | 3.6 | 0.2 | -13.1 | 5.2
COC(=O)CNC(=O)c1c(-c2c(Cl)cccc2Cl)noc1C | -0.1 | · | 16.2 | -3.6 | 10.8 | 41.4*
Cc1nc(-c2ccc3c(c2)OCCCO3)cs1 | · | 15.7 | -7.2 | · | -2.3 | ·
CC1CC(=O)Nc2ccccc2N1S(=O)(=O)c1cccc(Cl)c1 (centres undefined) | 3.6 | 4.0 | 6.0 | 3.5 | -10.9 | 39.3*
SMILES | NPY Y2 blocker | Rad51 HR inh | NPY2 pot ag | NPY Y1 blocker | NPY1 pot ag | Measles CPE
O=C(c1nc2ncccn2n1)N1CCN(c2ccccc2)CC1 | 1.4 | 5.5 | 2.5 | -5.2 | -30.6 | 42.6*
CCc1ccccc1NC(=O)CN1C(=O)C2CCCN2c2ncc(Cl)cc21 (centres undefined) | 23.2* | 1.8 | -32.5 | 32.6* | -6.5 | 2.7
COC(=O)c1cccc(NC(=O)c2cc(OC)c(OC)c(OC)c2Br)c1 | 3.6 | 4.3 | 7.2 | 2.4 | 16.1 | 1.6
NS(=O)(=O)c1ccc(CCNC(=O)C2CCC(Cn3c(=S)[nH]c4ccccc4c3=O)CC2)cc1 (centres undefined) | · | -0.6 | 9.9 | -1.1 | 10.2 | ·
CCC(C)(C(=O)NC1CCCCC1)N(C(=O)Cc1cccs1)c1ccccc1 (centres undefined) | 17.2* | · | -7.6 | 33.9* | -37.4 | 2.2
COc1cccc(-n2c(Cc3cc(=O)[nH]c(=O)[nH]3)nnc2SCc2cccnc2)c1 | 0.3 | 1.1 | -14.8 | -0.8 | -4.4 | 44.2*
O=C(Oc1ccc(NC(=O)c2cc3c(cc2Br)OCO3)cc1)c1ccccc1 | · | 16.1 | -22.6 | · | -11.0 | ·
c1ccc(-c2nnc(CN3CCN(c4ccccc4)CC3)o2)cc1 | · | 17.6 | 0.7 | 9.8 | -16.7 | ·
Cn1cnnc1SCc1ccccc1Br | -0.6 | -4.4 | 80.3* | -2.5 | 107.6* | 2.9
CCCCCc1c(O)c2ccccc2[nH]c1=O | -0.8 | 8.1 | 12.4 | 0.1 | -2.6 | 35.6*
Cc1nn(CC(=O)NNC(=O)c2ccccc2F)c([N+](=O)[O-])c1Br | · | 9.4 | 13.2 | · | -5.0 | ·
COc1ccc(/C=N/N2CCN(C)CC2)cc1O | 3.6 | 0.3 | -5.4 | -1.6 | -9.2 | 27.6*
CCOC(=O)C1CCCN(C(=O)c2ccc3c(=O)n(CCOC)c(=S)[nH]c3c2)C1 (centres undefined) | 1.7 | -0.8 | -2.5 | -8.4 | 13.0 | 27.9*
CNC(=O)NC(=O)CSc1nc2cc(C(=O)OC)ccc2c(=O)n1-c1ccccc1 | 0.6 | 2.6 | 1.5 | -0.4 | -10.4 | 10.7
COc1cc(C(=O)Nc2cccc(C)c2C)c(Br)c(OC)c1OC | · | 48.5* | -11.6 | 10.4 | -3.1 | ·
CC(C)[C@H](NC(=O)NC1CCCc2ccccc21)C(=O)O (some centres undefined) | 3.1 | 1.7 | 4.0 | -2.2 | 1.2 | 20.5*
C/C(=C\C(=O)c1ccc(Br)cc1)NCc1ccc2c(c1)OCO2 | 13.1 | 1.1 | -7.5 | 20.8* | 11.9 | 12.4
O=C(Nc1ccc(OC(F)(F)F)cc1)Nc1cccc([N+](=O)[O-])c1 | 0.1 | 7.0 | 11.8 | -8.6 | 4.5 | 6.1
Oc1ccc(/C=N/NC(=S)NCc2ccco2)cc1 | 1.1 | 0.5 | -2.1 | 3.0 | 14.8 | 40.7*
COCc1c(C(=O)N2CCN(c3ccc(C(F)(F)F)cn3)CC2)oc2ccccc12 | 14.2 | 10.7 | -13.7 | 12.4 | -72.0 | 5.3
O=C(Nc1nc(-c2nc3ccccc3s2)cs1)c1ccco1 | 10.2 | -0.5 | -19.0 | 5.5 | -14.8 | 49.1*
Cc1ccc(-c2c3c(=O)n(C)c(=O)n(C)c3cn2Cc2ccccc2)cc1 | 4.3 | 4.0 | -2.2 | 1.9 | -15.5 | 38.0*
Cn1c(-c2ccc3c(c2)OCO3)cnc1NCc1ccccc1 | 9.8 | -5.1 | 2.5 | 12.4 | -14.5 | 9.2
